Test results taken from the M2OR odorant receptor database.

Columns and labels:
Settings in all cases: stereoisomer not certain
[1] = molecular target: T1, OR10A3 (Homo sapiens) (UniProt P58181)
T1 sequence (whole entry): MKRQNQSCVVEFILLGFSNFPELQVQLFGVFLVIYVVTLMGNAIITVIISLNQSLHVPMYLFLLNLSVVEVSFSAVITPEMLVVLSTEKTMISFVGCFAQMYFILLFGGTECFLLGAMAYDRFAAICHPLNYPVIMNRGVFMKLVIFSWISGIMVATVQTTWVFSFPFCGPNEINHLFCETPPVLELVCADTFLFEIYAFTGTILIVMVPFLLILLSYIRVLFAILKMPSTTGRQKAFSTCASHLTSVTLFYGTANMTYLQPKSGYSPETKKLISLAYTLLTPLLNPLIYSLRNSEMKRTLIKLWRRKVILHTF
Method in brief: (§1)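 Transient luciferase assays in mammalian cell lines were common, though methods varied by source. The values come from published papers and their supplementary material, with extra details from the original authors when needed. Responsive refers to a measured signal the original authors judged statistically different from baseline, and non-responsive (inactive) to the remainder.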

[2] = molecular target: T2, OR10A4 (Homo sapiens) (UniProt Q9H209)
T2 sequence (whole entry): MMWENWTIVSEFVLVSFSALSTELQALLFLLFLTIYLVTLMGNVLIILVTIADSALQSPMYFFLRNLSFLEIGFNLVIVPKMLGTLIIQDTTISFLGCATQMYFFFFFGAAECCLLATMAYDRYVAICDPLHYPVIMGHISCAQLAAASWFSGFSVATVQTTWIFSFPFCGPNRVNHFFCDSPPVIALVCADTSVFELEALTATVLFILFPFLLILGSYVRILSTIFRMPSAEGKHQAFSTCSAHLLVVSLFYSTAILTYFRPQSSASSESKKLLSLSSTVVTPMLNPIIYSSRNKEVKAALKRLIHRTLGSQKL
Method in brief: as §1

[3] = molecular target: T3, OR10A5 (Homo sapiens) (UniProt Q9H207)
T3 sequence (whole entry): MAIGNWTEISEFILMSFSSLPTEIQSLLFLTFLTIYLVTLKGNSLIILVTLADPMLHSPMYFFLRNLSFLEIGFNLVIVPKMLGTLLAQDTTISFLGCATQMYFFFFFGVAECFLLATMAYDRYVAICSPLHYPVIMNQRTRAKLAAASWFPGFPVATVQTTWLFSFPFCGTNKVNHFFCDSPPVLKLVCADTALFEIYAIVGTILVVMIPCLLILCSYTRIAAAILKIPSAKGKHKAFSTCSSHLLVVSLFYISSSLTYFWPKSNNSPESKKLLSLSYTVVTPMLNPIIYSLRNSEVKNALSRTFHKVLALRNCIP
Method in brief: as §1

[4] = molecular target: T4, OR10A6 (Homo sapiens) (UniProt Q8NH74)
T4 sequence (whole entry): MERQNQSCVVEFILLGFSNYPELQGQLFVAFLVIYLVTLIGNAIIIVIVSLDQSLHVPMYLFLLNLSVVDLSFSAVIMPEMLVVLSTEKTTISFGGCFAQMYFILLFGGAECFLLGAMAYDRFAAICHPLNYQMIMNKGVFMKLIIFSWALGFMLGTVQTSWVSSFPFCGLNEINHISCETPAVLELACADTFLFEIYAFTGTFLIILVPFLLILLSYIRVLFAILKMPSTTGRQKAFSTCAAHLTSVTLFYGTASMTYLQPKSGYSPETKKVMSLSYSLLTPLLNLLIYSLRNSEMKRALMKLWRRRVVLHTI
Method in brief: as §1

[5] = molecular target: T5, OR10A7 (Homo sapiens) (UniProt Q8NGE5)
T5 sequence (whole entry): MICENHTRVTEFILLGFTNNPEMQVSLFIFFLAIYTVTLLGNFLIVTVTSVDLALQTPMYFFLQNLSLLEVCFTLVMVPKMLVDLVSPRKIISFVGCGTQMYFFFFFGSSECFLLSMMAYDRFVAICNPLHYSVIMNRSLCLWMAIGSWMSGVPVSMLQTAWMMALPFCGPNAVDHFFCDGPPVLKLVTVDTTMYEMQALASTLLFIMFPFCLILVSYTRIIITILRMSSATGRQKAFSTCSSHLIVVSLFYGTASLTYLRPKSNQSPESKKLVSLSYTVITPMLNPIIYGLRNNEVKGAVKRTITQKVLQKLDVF
Method in brief: as §1

[6] = molecular target: T6, OR10AD1 (Homo sapiens) (UniProt Q8NGE0)
T6 sequence (whole entry): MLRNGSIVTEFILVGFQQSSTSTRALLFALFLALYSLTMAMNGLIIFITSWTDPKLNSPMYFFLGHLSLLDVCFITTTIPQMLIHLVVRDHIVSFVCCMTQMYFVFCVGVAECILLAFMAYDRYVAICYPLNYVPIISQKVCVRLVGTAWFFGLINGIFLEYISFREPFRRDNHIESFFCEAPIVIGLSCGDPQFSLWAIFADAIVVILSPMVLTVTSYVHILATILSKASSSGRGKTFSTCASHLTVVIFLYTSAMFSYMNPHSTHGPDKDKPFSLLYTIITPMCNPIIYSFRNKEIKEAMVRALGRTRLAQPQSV
Method in brief: as §1

[7] = molecular target: T7, OR10AG1 (Homo sapiens) (UniProt Q8NH19)
T7 sequence (whole entry): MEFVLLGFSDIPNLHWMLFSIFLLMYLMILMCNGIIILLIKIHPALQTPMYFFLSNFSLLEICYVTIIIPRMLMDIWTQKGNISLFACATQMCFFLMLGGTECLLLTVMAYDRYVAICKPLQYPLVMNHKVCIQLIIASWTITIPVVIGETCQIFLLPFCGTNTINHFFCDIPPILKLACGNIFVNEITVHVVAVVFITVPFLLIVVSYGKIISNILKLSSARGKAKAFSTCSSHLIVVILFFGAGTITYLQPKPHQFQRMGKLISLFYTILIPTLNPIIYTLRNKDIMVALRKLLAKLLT
Method in brief: as §1

[8] = molecular target: T8, OR10C1 (Homo sapiens) (UniProt Q96KK4)
T8 sequence (whole entry): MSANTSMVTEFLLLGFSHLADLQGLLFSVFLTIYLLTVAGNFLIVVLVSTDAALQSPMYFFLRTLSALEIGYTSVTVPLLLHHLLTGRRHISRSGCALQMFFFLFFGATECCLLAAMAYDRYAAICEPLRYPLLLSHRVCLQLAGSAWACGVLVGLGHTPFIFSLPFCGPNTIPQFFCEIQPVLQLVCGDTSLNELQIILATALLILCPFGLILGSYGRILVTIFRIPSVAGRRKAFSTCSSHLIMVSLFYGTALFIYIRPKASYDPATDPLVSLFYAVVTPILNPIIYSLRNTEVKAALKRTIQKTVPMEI
Method in brief: as §1

[9] = molecular target: T9, OR10D3 (Homo sapiens) (UniProt Q8NH80)
T9 sequence (whole entry): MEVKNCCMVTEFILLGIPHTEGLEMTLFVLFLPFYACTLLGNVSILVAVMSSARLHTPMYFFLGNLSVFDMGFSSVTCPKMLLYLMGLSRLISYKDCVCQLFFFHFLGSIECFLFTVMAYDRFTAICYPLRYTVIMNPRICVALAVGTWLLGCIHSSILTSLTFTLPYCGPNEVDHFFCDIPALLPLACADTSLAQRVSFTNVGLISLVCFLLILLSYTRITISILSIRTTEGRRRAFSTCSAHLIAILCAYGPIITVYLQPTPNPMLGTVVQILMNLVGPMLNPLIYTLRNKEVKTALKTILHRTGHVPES
Method in brief: as §1

[10] = molecular target: T10, OR10G2 (Homo sapiens) (UniProt Q8NGC3)
T10 sequence (whole entry): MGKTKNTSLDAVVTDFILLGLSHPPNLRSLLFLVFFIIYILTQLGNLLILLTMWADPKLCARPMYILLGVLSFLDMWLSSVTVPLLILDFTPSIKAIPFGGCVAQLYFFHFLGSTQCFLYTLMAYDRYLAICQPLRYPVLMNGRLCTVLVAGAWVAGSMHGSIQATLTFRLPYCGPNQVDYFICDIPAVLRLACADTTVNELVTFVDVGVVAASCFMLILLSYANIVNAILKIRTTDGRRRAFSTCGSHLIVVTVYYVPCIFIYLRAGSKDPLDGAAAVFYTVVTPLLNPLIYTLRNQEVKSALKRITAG
Method in brief: as §1

[11] = molecular target: T11, OR10G3 (Homo sapiens) (UniProt Q8NGC4)
T11 sequence (whole entry): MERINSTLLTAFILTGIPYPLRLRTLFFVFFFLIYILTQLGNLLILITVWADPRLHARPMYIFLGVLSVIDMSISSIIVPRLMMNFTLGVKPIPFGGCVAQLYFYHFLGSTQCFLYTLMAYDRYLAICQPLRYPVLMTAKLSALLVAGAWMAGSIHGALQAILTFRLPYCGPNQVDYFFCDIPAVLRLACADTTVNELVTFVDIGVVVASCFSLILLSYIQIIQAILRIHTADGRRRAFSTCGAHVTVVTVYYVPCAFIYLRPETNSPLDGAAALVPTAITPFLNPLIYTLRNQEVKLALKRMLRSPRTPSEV
Method in brief: as §1

[12] = molecular target: T12, OR10G4 (Homo sapiens) (UniProt Q8NGN3)
T12 sequence (whole entry): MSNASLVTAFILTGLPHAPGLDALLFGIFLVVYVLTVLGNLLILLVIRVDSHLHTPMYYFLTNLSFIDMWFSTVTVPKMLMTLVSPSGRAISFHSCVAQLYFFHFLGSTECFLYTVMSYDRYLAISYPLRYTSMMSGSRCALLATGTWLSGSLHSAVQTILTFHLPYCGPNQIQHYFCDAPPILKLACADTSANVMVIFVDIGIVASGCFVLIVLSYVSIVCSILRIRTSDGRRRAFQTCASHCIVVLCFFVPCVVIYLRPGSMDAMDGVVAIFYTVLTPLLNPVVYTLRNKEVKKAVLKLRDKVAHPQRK
Method in brief: as §1

[13] = molecular target: T13, OR10G6 (Homo sapiens) (UniProt Q8NH81)
T13 sequence (whole entry): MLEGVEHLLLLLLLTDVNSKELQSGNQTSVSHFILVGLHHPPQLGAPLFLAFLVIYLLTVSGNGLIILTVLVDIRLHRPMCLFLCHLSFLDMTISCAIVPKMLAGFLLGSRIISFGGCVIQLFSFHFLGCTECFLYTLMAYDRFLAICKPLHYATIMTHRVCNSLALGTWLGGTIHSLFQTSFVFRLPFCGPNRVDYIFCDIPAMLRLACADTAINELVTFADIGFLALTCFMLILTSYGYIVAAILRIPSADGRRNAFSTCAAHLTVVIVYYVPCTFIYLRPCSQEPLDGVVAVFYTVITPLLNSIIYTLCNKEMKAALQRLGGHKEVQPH
Method in brief: as §1

[14] = molecular target: T14, OR10G7 (Homo sapiens) (UniProt Q8NGN6)
T14 sequence (whole entry): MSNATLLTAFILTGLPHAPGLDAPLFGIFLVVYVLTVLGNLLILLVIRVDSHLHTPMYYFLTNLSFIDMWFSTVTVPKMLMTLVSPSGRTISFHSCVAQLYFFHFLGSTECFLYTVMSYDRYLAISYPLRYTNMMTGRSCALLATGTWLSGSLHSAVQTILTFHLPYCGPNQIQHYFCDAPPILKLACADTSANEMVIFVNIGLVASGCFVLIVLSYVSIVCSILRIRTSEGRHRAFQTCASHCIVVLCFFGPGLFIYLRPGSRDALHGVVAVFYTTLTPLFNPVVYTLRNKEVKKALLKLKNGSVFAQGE
Method in brief: as §1

[15] = molecular target: T15, OR10G8 (Homo sapiens) (UniProt Q8NGN5)
T15 sequence (whole entry): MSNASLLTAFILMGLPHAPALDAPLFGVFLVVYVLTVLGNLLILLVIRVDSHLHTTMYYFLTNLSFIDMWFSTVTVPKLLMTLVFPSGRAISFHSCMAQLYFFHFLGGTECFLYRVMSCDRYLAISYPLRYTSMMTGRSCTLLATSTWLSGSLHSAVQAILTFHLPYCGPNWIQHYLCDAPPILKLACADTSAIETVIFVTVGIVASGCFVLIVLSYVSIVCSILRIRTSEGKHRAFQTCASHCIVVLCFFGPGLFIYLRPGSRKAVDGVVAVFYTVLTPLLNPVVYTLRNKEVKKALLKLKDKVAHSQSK
Method in brief: as §1

[16] = molecular target: T16, OR10G9 (Homo sapiens) (UniProt Q8NGN4)
T16 sequence (whole entry): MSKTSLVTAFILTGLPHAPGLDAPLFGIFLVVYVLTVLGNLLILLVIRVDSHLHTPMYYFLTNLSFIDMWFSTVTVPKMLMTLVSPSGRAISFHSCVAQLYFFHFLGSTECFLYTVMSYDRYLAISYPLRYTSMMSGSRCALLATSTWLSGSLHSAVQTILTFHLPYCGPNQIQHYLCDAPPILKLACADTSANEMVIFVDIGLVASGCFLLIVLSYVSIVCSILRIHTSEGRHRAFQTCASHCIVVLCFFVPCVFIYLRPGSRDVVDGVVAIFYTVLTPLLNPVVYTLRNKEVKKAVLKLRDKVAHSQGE
Method in brief: as §1

[17] = molecular target: T17, OR10H1 (Homo sapiens) (UniProt Q9Y4A9)
T17 sequence (whole entry): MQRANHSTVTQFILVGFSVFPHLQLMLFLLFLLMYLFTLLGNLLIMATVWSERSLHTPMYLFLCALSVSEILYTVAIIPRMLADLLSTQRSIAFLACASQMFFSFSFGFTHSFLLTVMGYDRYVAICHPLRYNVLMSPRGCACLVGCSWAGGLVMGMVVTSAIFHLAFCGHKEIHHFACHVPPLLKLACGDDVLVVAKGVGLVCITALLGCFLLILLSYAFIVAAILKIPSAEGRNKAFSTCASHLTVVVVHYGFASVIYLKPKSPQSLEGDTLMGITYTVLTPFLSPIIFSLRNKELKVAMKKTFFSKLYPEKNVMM
Method in brief: as §1

[18] = molecular target: T18, OR10H2 (Homo sapiens) (UniProt O60403)
T18 sequence (whole entry): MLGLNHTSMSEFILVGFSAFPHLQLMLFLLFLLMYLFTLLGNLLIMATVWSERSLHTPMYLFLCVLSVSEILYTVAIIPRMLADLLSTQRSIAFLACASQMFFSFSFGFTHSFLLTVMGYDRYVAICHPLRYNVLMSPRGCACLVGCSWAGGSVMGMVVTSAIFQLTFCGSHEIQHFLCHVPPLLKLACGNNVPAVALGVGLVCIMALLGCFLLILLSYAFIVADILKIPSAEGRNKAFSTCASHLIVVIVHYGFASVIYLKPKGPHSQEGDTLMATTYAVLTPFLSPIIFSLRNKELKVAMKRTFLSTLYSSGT
Method in brief: as §1

[19] = molecular target: T19, OR10H3 (Homo sapiens) (UniProt O60404)
T19 sequence (whole entry): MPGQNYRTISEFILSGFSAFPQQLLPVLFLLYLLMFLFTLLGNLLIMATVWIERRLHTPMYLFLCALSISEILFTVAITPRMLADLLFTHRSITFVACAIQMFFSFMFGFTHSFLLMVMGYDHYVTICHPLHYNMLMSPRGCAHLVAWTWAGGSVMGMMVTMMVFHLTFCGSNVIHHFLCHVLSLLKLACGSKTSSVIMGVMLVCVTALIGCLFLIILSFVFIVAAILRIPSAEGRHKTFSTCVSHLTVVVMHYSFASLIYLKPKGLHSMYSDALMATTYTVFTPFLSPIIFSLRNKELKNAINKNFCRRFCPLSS
Method in brief: as §1

Measured: odorant receptor agonist call;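 note: active if original authors judged signal statistically different from baseline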

CCCCCCC=CCCC=O
inactive: all assays above
